The source of these data is PubChem BioAssay.

Structures are written as SMILES. Unmarked numbers belong to inactive results. Inconclusive results are not listed. Calls of active or inactive are those of the source.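 The calls were made as follows, unless noted: active = viability at or below 27.92% in each of two runs, the all-compound median minus 4 SD; inconclusive = no clear call, values can overlap the other calls; inactive = the rest.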

Assay [1] in a line: OD615 S. cerevisiae growth inhibition, permissive medium, pilot counter-assay, permissive growth control for S. cerevisiae lifespan shortening project (AID 705;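 active = growth inhibition above 25% in both replicates, a cutoff set 3 SD above the mean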). The conditions noted are these: OD615, 24 h, at 10 µM, hits give high values. The method, boiled down: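 Test system: Saccharomyces cerevisiae strain carrying genetically modified DeaD replicative-lifespan system; buffer or medium: SC raffinose/galactose permissive medium; dosing: one dose 10 µM, DMSO 0.25% final; times: 24 h exposure, 30 °C; measured by: OD at 615 nm; read-out basis: growth inhibition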

The nature of assay [2]: Restrictive medium S. cerevisiae growth inhibition, OD615, pilot screen of yeast lifespan reduction project, restrictive growth control (AID 706;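 active = growth inhibition above a set limit, 3 SD over mean compound inhibition, in both replicates, cut at about 43% in these data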;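 also: modified DeaD lifespan yeast strain shifted to restrictive glucose medium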). Particulars: OD615, 48 h, at 10 µM, hits give high values. In short, it runs like this:
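material = engineered S. cerevisiae DeaD strain | buffer or medium = glucose-based CSMM-D restrictive medium | dosing = one concentration, 10 µM final, 0.25% DMSO | schedule = 4 h pre-growth plus 48 h compound exposure, 30 °C | detection = OD615 absorbance reading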

Assay [3] is described as follows: viability gain of MRP-1-high H69AR cells under doxorubicin, pilot screen, MRP-1 activator project, CellTiter-Glo, duplicate (AID 807;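 active = viability increase at or above a cutoff of the median across tested compounds plus 3 SD, cut at about 8.5% in these data, passing the limit was not always enough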;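 also: compound pretreatment 18-22 h then 72 h combined with doxorubicin; 0% = doxorubicin alone and 100% = vehicle without doxorubicin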). Particulars: H69AR viability with doxorubicin, CellTiter-Glo luminescence; at 10 µM; hits give high values. Background: Cellular ATP, detected with luciferase, serves as a proxy for viable cell number.
Assay [4] can be described thus: growth suppression of beta-catenin knockout HCT116, pilot screen, human colon tumor cells (AID 823;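 active = cell viability at or below a set limit in both duplicate runs, the limit being the all-compound median minus 4 SD, cut at about 23% in these data, passing the limit was not always enough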;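 also: 0% = wells killed by 20 µM Hyamine and 100% = untreated DMSO cell wells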). Particulars: CellTiter-Glo, 60 h, at 10 µM, hits give low values.
A short description of assay [5]: growth suppression of PTEN-deleted HCT116, pilot screen, cell-based, HCT116 clonal line, CellTiter-Glo (AID 824).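 Also: 0% = 20 µM Hyamine control and 100% = vehicle cell control.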 The conditions noted are these: 60 h, at 10 µM, hits give low values.
Assay [6] in a line: inhibitors of the yeast RAM network, pilot screen, dse1pr::URA3 reporter, 5-FOA selection (AID 869;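 active = inhibition over a set limit, the all-compound mean plus 3 SD, in both replicate runs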;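 also: 0% = DMSO wells with no growth and 100% = 10 µM 1-NA-PP1 with full growth; RAM network block rescues cells from 5-FOA so hits raise OD615 growth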). Particulars: S. cerevisiae dse1pr::URA3 5-FOA growth, OD615, 2 d; at 10 µM; hits give high values; strain carries analog-sensitive mutant Cbk1 kinase.

With `CCN1CCN(CC(=O)Nc2ccc(Cl)c(Cl)c2)C(=O)C1=O`, the growth inhibition in assay [1] was 3.48%; in assay [2], -8.29%. Moreover, in assay [3], the viability increase is -0.65%. The viability – broadly, a read-out of living cells in per cent, often relative to untreated cells – was 102% in assay [4] and 97.7% in assay [5]. For the same compound, in assay [6], the inhibition (commonly the drop in the measured response relative to a control, in per cent) is 0.63%.
`COc1ccccc1OCCSc1nnnn1-c1ccc(C)cc1`: the growth inhibition in assay [1] is -13.8%; in assay [2], -6.1%. For the same compound, the viability increase in assay [3] was 0.71%. The viability is 79.5% in assay [4] and 78.7% in assay [5]. Besides, the inhibition in assay [6] was 2.32%.
On to `O=C(Cn1c(=O)sc2ccccc21)NCc1ccccn1`, for which the growth inhibition in assay [1] is 1.44%; in assay [2], -6.78%. Further, the viability increase in assay [3] was -1.78%. Also, the viability was 104% in assay [4] and 93.4% in assay [5]. In addition, in assay [6], the inhibition is 1.19%.
For the compound `C1=C(c2ccccc2)CCN(c2nc3ccccc3n3cnnc23)C1`, the growth inhibition in assay [1] was -7.88%; in assay [2], 11.2%. Also, the viability increase in assay [3] is -3.98%. Further, the figures for the viability in assay [4] and in assay [5] were 90.4% and 86.8%, respectively. Moreover, the inhibition in assay [6] is 0.34%.
As to `CCCCSc1nc2c(c(=O)[nH]c(=O)n2C)n1CCc1ccccc1`, the values for the growth inhibition in assay [1] and in assay [2] were -16.6% and -9.86%, respectively. The viability increase in assay [3] is -3.38%. Also, the viability in assay [4] was 84.1%; in assay [5] it was 85.9%. Besides, the inhibition in assay [6] is 2.35%.
Consider `CN(Cc1ccccc1)c1oc(COc2ccccc2F)nc1C#N`, for which the results for the growth inhibition in assay [1] and in assay [2] were -1.62% and -8.97%, respectively. Besides, the viability increase in assay [3] is 2.94%. Moreover, the viability was 80.2% in assay [4] and 80.9% in assay [5]. Also, in assay [6], the inhibition was 1.07%.
With `CCCCOc1ccccc1C1NC(=O)NC(C)=C1C(=O)OCCOC` (configuration not stated), the results for the growth inhibition in assay [1] and in assay [2] were -16% and -16.6%, respectively. Besides, the viability increase in assay [3] is -2.89%. Besides, the viability in assay [4] is 92.9%; in assay [5] it was 88.1%. Also, the inhibition in assay [6] was 2.28%.
Consider `Brc1ccccc1-c1nnc(CSc2nnc3sc4ccccc4n23)o1`, for which the values for the growth inhibition in assay [1] and in assay [2] were 16.1% and 64.8% (active), respectively. For the same compound, in assay [3], the viability increase is -3.18%. Besides, the viability is 96.1% in assay [4] and 91.7% in assay [5]. Also, in assay [6], the inhibition is 2.15%.
As to `COc1ccc(OC)c(NC(=O)CN(c2ccc(C(C)C)cc2)S(=O)(=O)c2c(C)noc2C)c1`, the growth inhibition was -11.5% in assay [1] and -12.1% in assay [2]. Moreover, the viability increase in assay [3] was -4.81%. Moreover, the viability in assay [4] is 56.5%; in assay [5], 48.1%. The inhibition in assay [6] was 2.27%.
For `CC(C)Oc1ccc(NC(=O)Oc2ccccc2)cc1`, the figures for the growth inhibition in assay [1] and in assay [2] were -4.28% and -8.55%, respectively. The viability increase in assay [3] was -0.53%. For the same compound, the viability in assay [4] is 97.4%; in assay [5], 96.8%. The inhibition in assay [6] was 2.38%.
Consider `Cc1c(C(=O)O)nn(-c2ccccc2)c(=O)c1C#N`, for which the growth inhibition is -15.2% in assay [1] and 5.62% in assay [2]. Also, in assay [3], the viability increase was 0.49%. Also, the viability in assay [4] is 98.4%; in assay [5], 102%. For the same compound, the inhibition in assay [6] was 1.46%.
With `O=C(c1cnn2ccccc12)N1CCCc2ccccc21`, the growth inhibition is -3.54% in assay [1] and -1.29% in assay [2]. The viability increase in assay [3] is -1.74%. For the same compound, the viability in assay [4] was 97.1%; in assay [5], 91.9%. Also, the inhibition in assay [6] was 2.38%.
As to `COC(=O)c1ccc(CSc2ccc3nnc(-c4cccc(F)c4)n3n2)o1`, the results for the growth inhibition in assay [1] and in assay [2] were 6.12% and 49% (active), respectively. Moreover, in assay [3], the viability increase was -3.24%. The viability in assay [4] is 87.9%; in assay [5] it was 91.4%. Further, the inhibition in assay [6] is -0.025%.
Take `CCOC(=O)C1=C(N)OC2=C(C(=O)CC(C)(C)C2)C1C1CCCCC1` (configuration not stated): the growth inhibition in assay [1] is -13.2%; in assay [2], -4.08%. Further, in assay [3], the viability increase was -1.22%. Further, the results for the viability in assay [4] and in assay [5] were 93.3% and 92.9%, respectively. Further, the inhibition in assay [6] was 1.4%.
On to `Cc1cccc(-c2noc(CN(C(=O)c3c(-c4ccccc4Cl)noc3C)C(C)C)n2)c1`, for which the growth inhibition in assay [1] was -13.9%; in assay [2] it was -13%. Further, the viability increase in assay [3] is -3.28%. The viability in assay [4] is 44.3%; in assay [5], 49.4%. In addition, the inhibition in assay [6] was 0.585%.
With `CCOC(=O)c1cc2c(=O)n3ccccc3nc2n(Cc2ccco2)c1=NC(=O)c1cccnc1`, the growth inhibition in assay [1] is -1.49%; in assay [2], 14%. The viability increase in assay [3] is 3.61%. For the same compound, the figures for the viability in assay [4] and in assay [5] were 99.5% and 99%, respectively. In addition, in assay [6], the inhibition was 1.91%.
`Cn1c(=O)oc2cc(S(=O)(=O)N3CCC(C(=O)NCC4COc5ccccc5O4)CC3)ccc21` (configuration not stated): the growth inhibition in assay [1] is -17.2%; in assay [2] it was -19.6%. The viability increase in assay [3] is 0.66%. Moreover, the values for the viability in assay [4] and in assay [5] were 103% and 96.8%, respectively. For the same compound, the inhibition in assay [6] was 3.92%.
